From PubChem BioAssay
Dynein cargo inh = inhibitors of GR-EGFP nuclear translocation, primary screen, dynein cargo transport inhibitor project, imaging, high-content, 3617.4 mouse cells; AID 1381, 2008; test concentration mostly 20 µM; stimulated with dexamethasone, 1 µM; active compounds read low; z-score, hits read low; hit rate 0.47% among 220,000;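 active means plate z-score of nuclear minus cytoplasmic receptor signal below a set negative limit, without overly bright fluorescence or cell loss, cut at about -3.5 in these data, passing the limit was not always enough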;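 further: z-score of nuclear minus cytoplasmic ring GR-EGFP intensity difference per well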
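Also added: dexamethasone, 1.0 µM final. Medium: tet-free, stripped-serum medium. Detection: fixed, Hoechst-stained cells imaged at 10x for EGFP. Read-out: nuclear-to-cytoplasmic GR-EGFP distribution per well. Times: induction 48 h, compound 1 h, agonist 30 min.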
MEKK3 PB1 HTS = modulators of MEKK3-MEK5 PB1 binding, primary screen, biochemical, wildtype MEKK3, multiplex bead flow cytometry, Alexa488-MEK5 | Mitogen-activated protein kinase kinase kinase 3 (Homo sapiens), Q99759 | bead-based flow cytometry, Alexa488-MEK5 binding to MEKK3; actives lie on both sides; 0 = blocked by unlabeled MEK5, 100 = vehicle | binding response (% of control), % at 10 µM | hit rate 1.4% among 290,000;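 active means binding response more than 3 SD above or below the average of its plate-row segment, actives on both sides; inconclusive means wells at one plate position flagged as instrument error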;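 further: Alexa488 bead fluorescence after subtracting the streptavidin-only scavenger bead signal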
Target sequence (Q99759 whole entry, looked up): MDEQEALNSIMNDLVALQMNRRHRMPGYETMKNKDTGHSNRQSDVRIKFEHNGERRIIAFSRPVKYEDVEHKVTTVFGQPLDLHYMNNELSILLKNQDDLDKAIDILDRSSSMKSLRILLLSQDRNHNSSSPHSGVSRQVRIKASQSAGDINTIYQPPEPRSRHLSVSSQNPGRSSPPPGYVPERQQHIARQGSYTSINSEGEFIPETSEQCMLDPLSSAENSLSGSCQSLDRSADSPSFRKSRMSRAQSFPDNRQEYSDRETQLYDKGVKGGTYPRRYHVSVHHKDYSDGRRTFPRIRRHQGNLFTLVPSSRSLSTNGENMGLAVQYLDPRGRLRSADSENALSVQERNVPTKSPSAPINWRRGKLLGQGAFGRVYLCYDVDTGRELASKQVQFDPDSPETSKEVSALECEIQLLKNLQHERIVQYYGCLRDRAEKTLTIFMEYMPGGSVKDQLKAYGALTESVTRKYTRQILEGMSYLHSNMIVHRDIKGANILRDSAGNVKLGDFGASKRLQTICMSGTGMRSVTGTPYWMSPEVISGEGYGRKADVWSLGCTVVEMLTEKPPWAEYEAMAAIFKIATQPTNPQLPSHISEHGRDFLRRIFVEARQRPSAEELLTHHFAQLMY
Beta2AR agonist = beta2AR agonists driving receptor internalization, primary screen, cell-based, FAP fluorogen, flow cytometry; response, % (test concentration not listed); Am2.2-beta2AR cells; hit rate 0.43% among 340,000; AID 504454, 2011;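 active means response above a set limit, near 3 SD of response in nonfluorescent compounds, cut at about 42% in these data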
ATG4B inh = ATG4B protease inhibitors, primary screen, biochemical, fluorescence, uHTS. Cysteine protease ATG4B (Homo sapiens), Q9Y4P1. ATG4B cleavage of LC3-PLA2, NBD-HPC fluorescence, 1 h. inhibition, % at 8.33 µM. AID 504462, 2011. hit rate 0.51% among 340,000; in the data active means inhibition above about 40%
MEKK2 WT-MEK5 = modulators of MEK5 binding to wildtype MEKK2, primary screen, biochemical, multiplex bead flow cytometry, Alexa488-MEK5; Alexa488-MEK5 binding to MEKK2 WT; actives lie on both sides; binding response (% of control), % at 10 µM; hit rate 1.1% among 290,000; AID 1531, 2009; in the data active means binding response below about 67% or above about 130%; inconclusive means no clear call, values can overlap the other calls; inactive means in between
MEKK2 mut-MEK5 = MEK5 binding signal on mutant MEKK2 PB1, primary screen, biochemical, multiplex bead flow cytometry, Alexa488-MEK5 | Alexa488-MEK5 binding to MEKK2 mutant | hit rate 0.35% among 290,000 | AID 1530, 2009 | percent response, % at 10 µM; in the data active means percent response above about 24%, passing the limit was not always enough
Hits are given with their value; i = inactive; ? = inconclusive; nt = no result given; [ ] = another dose, or the depositor's remark. A selection: hits, their analogues and other compounds. The true share with any hit is near 2.9%.

SMILES	Dynein cargo inh	MEKK3 PB1 HTS	Beta2AR agonist	ATG4B inh	MEKK2 WT-MEK5	MEKK2 mut-MEK5
CN(C)CCCN(C(=O)COc1ccccc1)c1nc2c(F)cccc2s1	i	i	i	i	i	i
CCOC(CCn1c(SCc2ccc([N+](=O)[O-])cc2)nc2ccccc2c1=O)OCC	i	i	i	i	i	i
O=C(/C=C/c1ccc2c(c1)OCO2)NCCSCc1c(Cl)cccc1Cl	i	i	76.9	i	i	i
CN1CCN(Cc2c(O)ccc3cc(-c4ccccn4)c(=O)oc23)CC1	i	i	69	i	i	i
CC(NS(=O)(=O)c1cn(C)c(=O)n(C)c1=O)c1ccccc1 (stereo unspecified)	nt	i	i	i	i	i
Cc1cc(NC(=O)/C=C/c2ccccc2Cl)n(-c2nc3ccccc3[nH]2)n1	i	150	i	i	i	i
COc1ccccc1NC(=O)CSc1nnnn1-c1ccccc1F	nt	i	i	i	i	i
CCCOc1cc(N(CC)CC)ccc1/C=C(/C#N)c1nc2ccc(C)cc2[nH]1	i	i	i	i	57	87
Cc1ccc(C)c(S(=O)(=O)Nc2cc3c4c(c2)CC(=O)N4CCC3)c1	nt	nt	i	i	nt	nt
Cc1nn(C)cc1NC(=O)CC12CC3CC(CC(C3)C1)C2	i	141	i	i	i	i
Cc1cccc(C)c1NC(=O)C1c2cccc[n+]2CC(=O)N1Cc1ccc2c(c1)OCO2 (stereo unspecified)	i	i	i	i	50	i
CCC(C)N(C(=O)CSc1nnc(-c2cccs2)n1C1CC1)C1CCS(=O)(=O)C1 (stereo unspecified)	nt	nt	i	i	nt	nt
COC(=O)c1ccc2c(c1)C(C)(C)C(/C=C/c1ccc(OC)c(OC)c1OC)=[N+]2C	i	i	57	i	i	i
CCOC(=O)c1ccc(NS(=O)(=O)c2ccc3oc(=O)[nH]c3c2)cc1	nt	i	i	i	i	i
O=C(N/N=C/c1cccc(F)c1)NC1CCCCC1	i	i	i	i	i	i
Cc1ccccc1N1CCN(C2CCCN(C(=O)c3cnsn3)C2)CC1 (stereo unspecified)	nt	77.0[inhibitor]	i	i	65.0[inhibitor]	i
COc1ccc(-c2nn(-c3ccccc3)cc2/C=C/C(=O)OCC(=O)Nc2ccc(C#N)cc2)cc1	i	i	55	i	i	i
CCOC(=O)CSCC(=O)N1N=C(c2cccs2)CC1c1ccc(F)cc1 (stereo unspecified)	i	i	i	i	i	i
COC(=O)N/N=C(C)/C=C/c1ccccc1	nt	i	i	i	i	i
Cc1cnc(NC(=O)CSc2nnc(N)s2)s1	i	i	i	i	-8.0	i
COc1cccc(-n2c(SCC(=O)Nc3cc(C)on3)nc3ccccc3c2=O)c1	i	i	i	i	i	i
O=C1C(=O)c2ccc(-c3ccccc3)cc2-c2ccccc21	i	i	61	i	i	i
CCC1CCc2sc(C(=O)N3CCCN(C)CC3)cc2C1 (stereo unspecified)	nt	i	i	i	i	i
O=C(CSc1nc(C2CCCCC2)n(-c2ccccc2)n1)NCC(F)(F)F	i	145.0	i	i	i	i
CCCCNC(=O)CNC(=S)N(Cc1ccccc1)Cc1cccnc1	i	i	52	i	i	i
SMILES	Dynein cargo inh	MEKK3 PB1 HTS	Beta2AR agonist	ATG4B inh	MEKK2 WT-MEK5	MEKK2 mut-MEK5
CCN(CC)CCCNc1nc(SC)nc2sc3c(c12)CCN(C)C3	nt	i	nt	nt	153.0	30.0
O=C(NCC1(N2CCCCC2)CCCCC1)C1CC(=O)N(c2ccc3c(c2)OCCO3)C1 (stereo unspecified)	i	i	i	i	i	i
O=C1C(O)=C(O)C(=O)c2ccccc21	nt	i	97.5	i	i	i
Cn1nc([N+](=O)[O-])c(C(C#N)c2ccccn2)c(Cl)c1=O (stereo unspecified)	-5.9	i	i	i	i	i
Cc1cc(-c2c(C(=O)N3CCOCC3)c(C)nn2-c2ccccc2)no1	i	i	i	i	i	i
COC(=O)[C@@]1(Cc2ccc(OC)cc2)[C@@H]2C(=CC(=O)[C@H]2CC(=O)C(=O)N(C)C)CN1C(=O)c1ccccc1	-4.77	i	nt	i	i	i
CN(C)CCCN(C(=O)c1ccc(C(=O)c2ccccc2)cc1)c1nc2c(F)cccc2s1	nt	i	i	i	143.0	i
Cc1nn(C(C)C(=O)NCCCN2CCCCCC2)c(=O)c2cc3sccc3n12 (stereo unspecified)	nt	i	i	i	144	i
N#Cc1ccc(OCC(=O)OCC(=O)c2ccc[nH]2)cc1	nt	nt	48.7	i	nt	nt
Cc1nnc(NC(=O)C2CC(=O)N(c3ccc4c(c3)OCCO4)C2)s1 (stereo unspecified)	nt	nt	i	i	nt	nt
O=C(O)C(Cc1ccc(OS(=O)(=O)Cc2ccccc2)cc1)NS(=O)(=O)Cc1ccccc1 (stereo unspecified)	nt	nt	i	i	nt	nt
N#C/C(=C/c1ccc(-c2ccccc2)o1)c1nc(-c2cccs2)cs1	i	i	i	i	nt	117.0
CCC(C)c1ccc(NC(=O)CN(C)CC(=O)Nc2cccc(OC)c2)cc1 (stereo unspecified)	i	i	i	i	-6.0	i
CC(C)C(=O)Nc1ccc(C(=O)Nc2nnc(C(C)(C)C)s2)cc1	i	i	i	i	i	i
CCN1C(=O)[C@H]2[C@@H](c3ccc(C)cc3)N3C(=O)N(c4ccccc4)C(=O)[C@@]3(CC)[C@H]2C1=O	nt	i	i	i	i	i
COc1ccc2nc(C)cc(NCc3ccc(F)cc3)c2c1	nt	54[inhibitor]	i	i	nt	nt
O=C(O/N=C(\c1ccccc1)c1ccncc1)c1ccccc1F	i	i	i	i	-8.0	i
Cc1ccc(C)n1/N=C1/NC(=O)CS1	i	i	i	41	i	i
O=C(CSc1n[nH]c(=O)[nH]c1=O)Nc1ccc(SC(F)F)cc1	nt	nt	i	i	nt	nt
CCCCCCc1cc2cc(C(N)=O)c(=N)oc2cc1O	i	i	nt	nt	i	i
COc1ccccc1-c1oc2ccccc2c1C#CC(C)(C)O	nt	nt	i	i	nt	nt
O=C(NCc1ccc(C(F)(F)F)cc1)C1CC(c2ccc(C(F)(F)F)cc2)=NO1 (stereo unspecified)	nt	i	i	i	i	i
COc1ccc(OC)c2sc(N(CCN(C)C)C(=O)/C=C/c3cccs3)nc12	nt	i	i	i	i	i
Cc1ccc(N(CC(=O)NC(C)C)C(=O)CCC(=O)Nc2nccs2)cc1C	nt	i	i	i	i	i
Cc1ccc(C(=O)Nc2ccc(NC(=O)c3ccc(C)o3)cc2)o1	nt	i	i	i	i	i
CN1CCN(c2ccccc2NC(=O)c2ccc(-c3ccccc3[N+](=O)[O-])o2)CC1	nt	i	i	i	135	i
